Series [1] has as its target T1, OATP1B1 (Homo sapiens, UniProt Q9Y6L6).
T1 sequence (Q9Y6L6 1-691): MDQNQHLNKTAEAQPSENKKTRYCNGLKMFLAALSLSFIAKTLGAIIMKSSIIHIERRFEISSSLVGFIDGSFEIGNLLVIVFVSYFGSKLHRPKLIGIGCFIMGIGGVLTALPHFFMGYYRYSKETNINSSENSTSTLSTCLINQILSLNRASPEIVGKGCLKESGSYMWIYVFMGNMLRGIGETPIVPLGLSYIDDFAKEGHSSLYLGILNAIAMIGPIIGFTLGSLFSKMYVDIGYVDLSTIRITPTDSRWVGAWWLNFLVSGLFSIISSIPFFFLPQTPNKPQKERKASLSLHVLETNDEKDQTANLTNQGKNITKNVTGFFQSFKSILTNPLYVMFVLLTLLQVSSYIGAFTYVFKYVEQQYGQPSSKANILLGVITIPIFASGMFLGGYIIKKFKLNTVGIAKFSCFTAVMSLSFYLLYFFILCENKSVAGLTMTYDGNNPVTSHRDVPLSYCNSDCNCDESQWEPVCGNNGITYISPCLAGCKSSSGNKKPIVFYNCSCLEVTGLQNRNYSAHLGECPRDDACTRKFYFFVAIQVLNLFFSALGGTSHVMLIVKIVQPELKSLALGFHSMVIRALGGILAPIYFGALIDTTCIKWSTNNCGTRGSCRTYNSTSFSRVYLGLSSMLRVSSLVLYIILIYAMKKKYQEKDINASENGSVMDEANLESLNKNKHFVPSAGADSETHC
Put plainly: OATP1B1 inhibition assay. It is filed as cell-based. The method, boiled down: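 Stably transfected OATP1B1- or OATP1B3-HEK293 cells and empty-vector HEK293 control, grown in DMEM/10% FCS with G418. Cells exposed 10 min at 37 °C to 2.5 µM 8-FcA ± test compound (0.1–100 µM, in PBS/2% FCS). After washing, median intracellular fluorescence read by flow cytometry (30,000 cells, viable gate). With/without-inhibitor ratio normalised to control line. 8 replicates/concentration, 3–5 experiments. Four-parameter fit gives IC50. Rifampicin control.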

For another series, the target named is T2, OATP2B1 (Homo sapiens, UniProt O94956).
T2 sequence (O94956 1-709): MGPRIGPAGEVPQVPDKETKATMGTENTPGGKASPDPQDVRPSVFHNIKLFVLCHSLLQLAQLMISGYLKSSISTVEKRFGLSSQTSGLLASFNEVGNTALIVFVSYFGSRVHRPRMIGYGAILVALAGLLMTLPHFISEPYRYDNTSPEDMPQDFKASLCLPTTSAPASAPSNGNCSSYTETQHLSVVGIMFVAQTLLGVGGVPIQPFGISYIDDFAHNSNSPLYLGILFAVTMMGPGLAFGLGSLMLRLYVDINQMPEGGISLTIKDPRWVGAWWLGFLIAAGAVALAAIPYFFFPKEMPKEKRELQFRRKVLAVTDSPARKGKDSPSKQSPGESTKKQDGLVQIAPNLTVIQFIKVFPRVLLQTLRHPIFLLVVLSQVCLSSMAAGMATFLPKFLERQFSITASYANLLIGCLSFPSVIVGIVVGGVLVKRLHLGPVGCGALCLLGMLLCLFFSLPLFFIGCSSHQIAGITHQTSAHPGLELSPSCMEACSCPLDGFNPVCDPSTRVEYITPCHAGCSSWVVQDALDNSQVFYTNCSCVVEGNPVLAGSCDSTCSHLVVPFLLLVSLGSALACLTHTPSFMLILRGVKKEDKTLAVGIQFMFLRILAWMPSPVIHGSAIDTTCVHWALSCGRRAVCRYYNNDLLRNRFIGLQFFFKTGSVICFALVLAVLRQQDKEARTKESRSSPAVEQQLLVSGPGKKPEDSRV
Put plainly: OATP2B1 inhibition assay. It counts as cell-based. The method in brief:
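HEK293 cells with tetracycline-inducible OATP2B1, grown in DMEM/Ham's F12/10% FCS and induced with 1 µg/ml tetracycline 72 h before assay. Substrate 1 µM DBF ± test compound (0.1–100 µM, in PBS/2% FCS), 10 min at 37 °C. After washing, median intracellular fluorescence read by flow cytometry. Normalised to non-induced cells. 8 replicates/concentration, 3–5 experiments. IC50 from four-parameter fit. Naringin control inhibitor.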

The target of series [2] is T3, OATP1B3 (Homo sapiens, UniProt Q9NPD5).
T3 sequence (Q9NPD5 1-702): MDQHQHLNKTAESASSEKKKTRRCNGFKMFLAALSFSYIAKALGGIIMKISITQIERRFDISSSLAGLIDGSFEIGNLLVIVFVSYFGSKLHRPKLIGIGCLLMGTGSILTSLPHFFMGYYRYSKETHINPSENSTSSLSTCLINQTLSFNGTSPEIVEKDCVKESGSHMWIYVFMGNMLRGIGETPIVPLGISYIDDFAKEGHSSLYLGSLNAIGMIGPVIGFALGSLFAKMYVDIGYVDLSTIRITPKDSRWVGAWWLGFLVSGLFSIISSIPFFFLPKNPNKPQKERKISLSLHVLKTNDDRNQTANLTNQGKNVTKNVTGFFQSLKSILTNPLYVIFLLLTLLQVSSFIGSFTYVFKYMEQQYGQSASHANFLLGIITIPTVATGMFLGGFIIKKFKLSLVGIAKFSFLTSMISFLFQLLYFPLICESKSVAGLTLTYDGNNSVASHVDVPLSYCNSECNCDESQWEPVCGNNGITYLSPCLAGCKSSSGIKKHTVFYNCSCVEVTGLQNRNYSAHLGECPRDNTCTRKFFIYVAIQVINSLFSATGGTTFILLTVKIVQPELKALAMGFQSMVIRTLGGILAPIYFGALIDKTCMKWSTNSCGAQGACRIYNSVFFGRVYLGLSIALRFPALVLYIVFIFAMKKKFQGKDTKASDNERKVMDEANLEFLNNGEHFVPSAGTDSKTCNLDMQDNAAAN
Briefly: OATP1B3 inhibition assay. It is filed as cell-based.

For series [3] the following is noted: rats; cited from earlier work.
Series [4] addresses T1, OATP1B1. To be noted: read-out: OATP1B1 IC50; control inhibitor; 8-FcA uptake; cited from earlier work.
For series [5], the target named is T3, OATP1B3. The settings on record: read-out: OATP1B3 IC50; control inhibitor; 8-FcA uptake; cited from earlier work.

By IC50 is commonly meant the concentration at which inhibition is half-maximal. A word on the bioavailability: it is dose-corrected exposure relative to a reference, in per cent.

Where two headings read alike, the source gives them in different places.

As to `C[C@@H]1O[C@@H](O[C@H]2[C@H](Oc3cc(O)c4c(c3)O[C@H](c3ccc(O)cc3)CC4=O)O[C@H](CO)[C@@H](O)[C@@H]2O)[C@H](O)[C@H](O)[C@H]1O` [Naringin, naringin, reference compound], the IC50 against OATP1B1 [1] is above 100 µM; against OATP2B1, 6.9 ± 1.4 µM; at OATP1B3 [2], above 100 µM.
`C[C@@H]1O[C@@H](OC[C@H]2O[C@@H](Oc3cc(O)c4c(c3)O[C@H](c3ccc(O)cc3)CC4=O)[C@H](O)[C@@H](O)[C@@H]2O)[C@H](O)[C@H](O)[C@H]1O` [Narirutin, narirutin]: the IC50 was above 100 µM against OATP1B1 [1], 14.2 ± 3.5 µM against OATP2B1 and above 100 µM on OATP1B3 [2].
As to `COc1ccc(-c2cc(=O)c3c(OC)c(OC)c(OC)c(OC)c3o2)cc1OC` [Nobiletin, nobiletin], the figures for the IC50 at OATP1B1 [1], against OATP2B1 and at OATP1B3 [2] were 2.1 ± 0.7 µM, 1.6 ± 0.4 µM and 6.6 ± 0.4 µM, respectively. In addition, in series [3], the bioavailability is 36%.
`CO[C@H]1/C=C/O[C@@]2(C)Oc3c(C)c(O)c4c(O)c(c(/C=N/N5CCN(C)CC5)c(O)c4c3C2=O)NC(=O)/C(C)=C\C=C\[C@H](C)[C@H](O)[C@@H](C)[C@@H](O)[C@@H](C)[C@H](OC(C)=O)[C@@H]1C` [Rifampicin, rifampicin]: the IC50 at OATP1B1 [4] and on OATP1B3 [5] was around 2 µM in each case.
Consider `COc1ccc(-c2cc(=O)c3c(OC)c(OC)c(OC)cc3o2)cc1OC` [Sinensetin, sinensetin], for which the results for the IC50 on OATP1B1 [1], on OATP2B1 and against OATP1B3 [2] were 8 ± 2.6 µM, 5.4 ± 0.6 µM and 21.1 ± 3.4 µM, respectively. Besides, the “potency for OATP1B3 relative to rifampicin” value on OATP1B3 [2] (comparison of IC50 values) is given as “about ten times lower”.
With `COc1ccc(-c2cc(=O)c3c(OC)c(OC)c(OC)c(OC)c3o2)cc1` [Tangeretin, tangeretin], the IC50 worked out at 4.8 ± 1.7 µM at OATP1B1 [1], 1.6 ± 0.8 µM against OATP2B1 and 5.6 ± 1 µM on OATP1B3 [2]. Also, in series [3], the bioavailability is 27%.

Values taken from paper PMC7677148 (European Journal of Drug Metabolism and Pharmacokinetics, 2020).
